Reference: ChEMBL document CHEMBL4689842, “EUbOPEN Chemogenomics Library wave 1” (2021)
Values joined by “and” are separate entries in the source; they are usually repeats but may differ in a detail not shown here. Identical values can stand only once.

Tested on: U2OS
Assay: Multiplex assay against U2OS
Type: toxicity, cell-based
Conditions: human
Procedure, shortened: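 Hoechst33342, BioTracker Green Microtubule Cytoskeleton Dye, MitoTracker Red and Annexin V Alexa Fluor 680 were added to live cells at seeding, and imaging on a CQ1 microscope at 37°C and 5% CO2 followed compound addition. Gating by CellPathfinder machine learning separated cells into Hoechst high-intensity objects or normal cells, then normal cells into healthy, pyknosed or fragmented nuclei, then pyknosed cells into mitotic or apoptotic. Per cents of healthy-nucleus cells are reported for the tubulin, mitochondrial-mass and membrane-permeability phenotypes.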

[1] = 12 h, 1 µM, compound concentration 1 uM, replicate 1
[2] = 12 h, 1 µM, compound concentration 1 uM, replicate 2
[3] = 12 h, 10 µM, compound concentration 10 uM, replicate 1
[4] = 12 h, 10 µM, compound concentration 10 uM, replicate 2
[5] = 24 h, 1 µM, compound concentration 1 uM, replicate 1
[6] = 24 h, 1 µM, compound concentration 1 uM, replicate 2
[7] = 24 h, 10 µM, compound concentration 10 uM, replicate 1
[8] = 24 h, 10 µM, compound concentration 10 uM, replicate 2
[9] = 48 h, 1 µM, compound concentration 1 uM, replicate 1
[10] = 48 h, 1 µM, compound concentration 1 uM, replicate 2
[11] = 48 h, 10 µM, compound concentration 10 uM, replicate 1
[12] = 48 h, 10 µM, compound concentration 10 uM, replicate 2

CN(C)C(=O)/C(C#N)=C/c1ccc(-c2nc3cnc4[nH]ccc4c3n2C2CCCCC2)o1
Population Apoptotic (%) [1]: 60% | Population Fragmented Nuclei (%) [1]: 17% | Population Healthy Nuclei (%) [1]: 69% | Population Hoechst High Intensity Objects (%) [1]: 8% | Population Membrane Permeable-Phenotype (%) [1]: 5% | Population Mitochondria Different-Phenotype (%) [1]: 14% | Population Mitotic Cells (%) [1]: 40% | Population Normal (%) [1]: 91% | Population Pyknosed Nuclei (%) [1]: 13% | Population Tubulin-Different-Phenotype (%) [1]: 8% | Total Cell Count [1]: 122 | Population Apoptotic (%) [2]: 57% | Population Fragmented Nuclei (%) [2]: 4% | Population Healthy Nuclei (%) [2]: 87% | Population Hoechst High Intensity Objects (%) [2]: 2% | Population Membrane Permeable-Phenotype (%) [2]: 2% | Population Mitochondria Different-Phenotype (%) [2]: 6% | Population Mitotic Cells (%) [2]: 42% | Population Normal (%) [2]: 97% | Population Pyknosed Nuclei (%) [2]: 7% | Population Tubulin-Different-Phenotype (%) [2]: 24% | Total Cell Count [2]: 75 | Population Apoptotic (%) [3]: 19% | Population Fragmented Nuclei (%) [3]: 17% | Population Healthy Nuclei (%) [3]: 56% | Population Hoechst High Intensity Objects (%) [3]: 49% | Population Membrane Permeable-Phenotype (%) [3]: 12% | Population Mitochondria Different-Phenotype (%) [3]: 55% | Population Mitotic Cells (%) [3]: 80% | Population Normal (%) [3]: 50% | Population Pyknosed Nuclei (%) [3]: 25% | Population Tubulin-Different-Phenotype (%) [3]: 75% | Total Cell Count [3]: 167 | Population Apoptotic (%) [4]: 18% | Population Fragmented Nuclei (%) [4]: 20% | Population Healthy Nuclei (%) [4]: 62% | Population Hoechst High Intensity Objects (%) [4]: 54% | Population Membrane Permeable-Phenotype (%) [4]: 13% | Population Mitochondria Different-Phenotype (%) [4]: 63% | Population Mitotic Cells (%) [4]: 81% | Population Normal (%) [4]: 45% | Population Pyknosed Nuclei (%) [4]: 17% | Population Tubulin-Different-Phenotype (%) [4]: 70% | Total Cell Count [4]: 91 | Population Apoptotic (%) [5]: 75% | Population Fragmented Nuclei (%) [5]: 12% | Population Healthy Nuclei (%) [5]: 79% | Population Hoechst High Intensity Objects (%) [5]: 5% | Population Membrane Permeable-Phenotype (%) [5]: 4% | Population Mitochondria Different-Phenotype (%) [5]: 8% | Population Mitotic Cells (%) [5]: 25% | Population Normal (%) [5]: 94% | Population Pyknosed Nuclei (%) [5]: 8% | Population Tubulin-Different-Phenotype (%) [5]: 6% | Total Cell Count [5]: 133 | Population Apoptotic (%) [6]: 54% | Population Fragmented Nuclei (%) [6]: 5% | Population Healthy Nuclei (%) [6]: 84% | Population Hoechst High Intensity Objects (%) [6]: 4% | Population Membrane Permeable-Phenotype (%) [6]: 2% | Population Mitochondria Different-Phenotype (%) [6]: 10% | Population Mitotic Cells (%) [6]: 45% | Population Normal (%) [6]: 95% | Population Pyknosed Nuclei (%) [6]: 9% | Population Tubulin-Different-Phenotype (%) [6]: 36% | Total Cell Count [6]: 81 | Population Apoptotic (%) [7]: 34% | Population Fragmented Nuclei (%) [7]: 17% | Population Healthy Nuclei (%) [7]: 56% | Population Hoechst High Intensity Objects (%) [7]: 44% | Population Membrane Permeable-Phenotype (%) [7]: 15% | Population Mitochondria Different-Phenotype (%) [7]: 45% | Population Mitotic Cells (%) [7]: 65% | Population Normal (%) [7]: 55% | Population Pyknosed Nuclei (%) [7]: 25% | Population Tubulin-Different-Phenotype (%) [7]: 55% | Total Cell Count [7]: 196 | Population Apoptotic (%) [8]: 44% | Population Fragmented Nuclei (%) [8]: 28% | Population Healthy Nuclei (%) [8]: 53% | Population Hoechst High Intensity Objects (%) [8]: 54% | Population Membrane Permeable-Phenotype (%) [8]: 12% | Population Mitochondria Different-Phenotype (%) [8]: 49% | Population Mitotic Cells (%) [8]: 55% | Population Normal (%) [8]: 45% | Population Pyknosed Nuclei (%) [8]: 17% | Population Tubulin-Different-Phenotype (%) [8]: 45% | Total Cell Count [8]: 125 | Population Apoptotic (%) [9]: 55% | Population Fragmented Nuclei (%) [9]: 8% | Population Healthy Nuclei (%) [9]: 85% | Population Hoechst High Intensity Objects (%) [9]: 0% | Population Membrane Permeable-Phenotype (%) [9]: 3% | Population Mitochondria Different-Phenotype (%) [9]: 7% | Population Mitotic Cells (%) [9]: 44% | Population Normal (%) [9]: 99% | Population Pyknosed Nuclei (%) [9]: 6% | Population Tubulin-Different-Phenotype (%) [9]: 10% | Total Cell Count [9]: 179 | Population Apoptotic (%) [10]: 30% | Population Fragmented Nuclei (%) [10]: 4% | Population Healthy Nuclei (%) [10]: 90% | Population Hoechst High Intensity Objects (%) [10]: 1% | Population Membrane Permeable-Phenotype (%) [10]: 1% | Population Mitochondria Different-Phenotype (%) [10]: 15% | Population Mitotic Cells (%) [10]: 70% | Population Normal (%) [10]: 98% | Population Pyknosed Nuclei (%) [10]: 5% | Population Tubulin-Different-Phenotype (%) [10]: 43% | Total Cell Count [10]: 104 | Population Apoptotic (%) [11]: 39% | Population Fragmented Nuclei (%) [11]: 26% | Population Healthy Nuclei (%) [11]: 47% | Population Hoechst High Intensity Objects (%) [11]: 44% | Population Membrane Permeable-Phenotype (%) [11]: 23% | Population Mitochondria Different-Phenotype (%) [11]: 18% | Population Mitotic Cells (%) [11]: 60% | Population Normal (%) [11]: 55% | Population Pyknosed Nuclei (%) [11]: 25% | Population Tubulin-Different-Phenotype (%) [11]: 36% | Total Cell Count [11]: 279 | Population Apoptotic (%) [12]: 63% | Population Fragmented Nuclei (%) [12]: 34% | Population Healthy Nuclei (%) [12]: 49% | Population Hoechst High Intensity Objects (%) [12]: 48% | Population Membrane Permeable-Phenotype (%) [12]: 27% | Population Mitochondria Different-Phenotype (%) [12]: 27% | Population Mitotic Cells (%) [12]: 36% | Population Normal (%) [12]: 51% | Population Pyknosed Nuclei (%) [12]: 16% | Population Tubulin-Different-Phenotype (%) [12]: 31% | Total Cell Count [12]: 172

Cn1c(-c2csc(C3CCN(CC4=NC5N=CC=CC5N4)CC3)n2)nc2ccccc21 (stereo not drawn) [BAY-070]
Population Fragmented Nuclei (%) [3]: 2% and 3% | Population Healthy Nuclei (%) [3]: 90% | Population Hoechst High Intensity Objects (%) [3]: 5% and 3% | Population Membrane Permeable-Phenotype (%) [3]: 6% | Population Mitochondria Different-Phenotype (%) [3]: 10% | Population Mitotic Cells (%) [3]: 91% and 70% | Population Normal (%) [3]: 94% and 96% | Population Pyknosed Nuclei (%) [3]: 6% and 11% | Population Tubulin-Different-Phenotype (%) [3]: 22% and 8% | Total Cell Count [3]: 183 and 214 | Population Fragmented Nuclei (%) [4]: 13% and 7% | Population Healthy Nuclei (%) [4]: 84% and 89% | Population Hoechst High Intensity Objects (%) [4]: 12% and 13% | Population Membrane Permeable-Phenotype (%) [4]: 19% and 8% | Population Mitochondria Different-Phenotype (%) [4]: 21% and 25% | Population Mitotic Cells (%) [4]: 100% and 66% | Population Normal (%) [4]: 87% and 86% | Population Pyknosed Nuclei (%) [4]: 2% | Population Tubulin-Different-Phenotype (%) [4]: 19% and 34% | Total Cell Count [4]: 96 and 145 | Population Apoptotic (%) [7]: 50% and 40% | Population Fragmented Nuclei (%) [7]: 5% and 3% | Population Healthy Nuclei (%) [7]: 88% and 92% | Population Hoechst High Intensity Objects (%) [7]: 3% and 2% | Population Membrane Permeable-Phenotype (%) [7]: 10% | Population Mitochondria Different-Phenotype (%) [7]: 17% and 14% | Population Mitotic Cells (%) [7]: 50% and 60% | Population Normal (%) [7]: 96% and 97% | Population Pyknosed Nuclei (%) [7]: 6% and 3% | Population Tubulin-Different-Phenotype (%) [7]: 15% and 30% | Total Cell Count [7]: 265 and 259 | Population Apoptotic (%) [8]: 20% and 33% | Population Fragmented Nuclei (%) [8]: 7% and 6% | Population Healthy Nuclei (%) [8]: 87% and 84% | Population Hoechst High Intensity Objects (%) [8]: 12% | Population Mitochondria Different-Phenotype (%) [8]: 25% and 27% | Population Mitotic Cells (%) [8]: 80% and 66% | Population Normal (%) [8]: 87% | Population Pyknosed Nuclei (%) [8]: 5% and 8% | Population Tubulin-Different-Phenotype (%) [8]: 19% and 39% | Total Cell Count [8]: 108 and 180
